Test results reported in ChEMBL document CHEMBL4411297, “Discovery, synthesis and anti-atherosclerotic activities of a novel selective sphingomyelin synthase 2 inhibitor” (Eur J Med Chem, 2019).
Active and inactive are the calls of the source. The rule behind the calls is not given here.

Key:
[1] = AUC (0 to 8 hrs) in C57BL/6J mouse at 100 mg/kg/day, ig by HPLC-MS/MS analysis; assay type: ADME, organism-based; parameters: dose 100 mg/kg/day, time < 8 hr, route intragastric; settings: in vivo, po
In short: (§1)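 Male C57BL/6J mice, six to eight weeks old, about 20 g, fasted 12 h with free water. Given a single intragastric dose of 25, 50 or 100 mg/kg in 10% DMSO/30% PEG-100/0.9% NaCl. Blood taken retro-orbitally at 5 min to 8 h. Plasma protein-precipitated with methanol plus internal standard, then HPLC-MS/MS on a C18 column. Noncompartmental analysis, n = 6.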

[2] = MRT (0 to infinity) in C57BL/6J mouse at 100 mg/kg/day, ig by HPLC-MS/MS analysis; assay type: ADME, organism-based; settings: in vivo, po
In short: (§2)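 Male C57BL/6J mice (6–8 weeks, ~20 g), fasted 12 h, given a single intragastric dose of 25, 50 or 100 mg/kg in 10% DMSO/30% PEG/0.9% NaCl. Retro-orbital blood at 5 min to 8 h; plasma protein-precipitated with methanol plus internal standard, assayed by LC-MS/MS; noncompartmental analysis. Mean ± SD, n = 6.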

Homo sapiens = species: Homo sapiens; assay: Selectivity ratio of IC50 for purified SMS1 (unknown origin) to IC50 for purified SMS2 (unknown origin)
[3] = Half life in C57BL/6J mouse at 50 mg/kg/day, ig by HPLC-MS/MS analysis; assay type: ADME, organism-based; settings: in vivo, po; in short: as §1
Mus musculus [4] = assay: Anti-atherosclerotic activity in apoE knockout mouse fed with western-type diet assessed as reduction in plasma SM level at 40 mg/kg/day, ig for 7 weeks relative to control; assay type: functional; parameters: scale not given: the % may be the effect or the level left
In short: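 ApoE KO mice on Western-type diet, dosed by gavage at 12.5 or 40 mg/kg/day for 7 weeks, n = 10. Blood collected at 20 weeks of age. Plasma SM measured by a previously reported method. ALT and AST read on an automated biochemical analyzer.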

Mus musculus [5] = assay: Effect on plasma ALT levels in C57BL/6J mouse at 100 mg/kg/day, ig qd for 7 days measured on day 7; assay type: ADME, organism-based; settings: in vivo, po, 168 h
In short: (§3)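 C57BL/6J mice dosed by gavage at 100 mg/kg once daily for 7 days. Plasma SM sampled on days 0, 3 and 7. Plasma ALT and AST measured on day 7 by automated analyzer. Compared with vehicle, n = 10.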

[6] = MRT (0 to infinity) in C57BL/6J mouse at 50 mg/kg/day, ig by HPLC-MS/MS analysis; assay type: ADME, organism-based; settings: in vivo, po; in short: as §2
[7] = molecular target: T1, Phosphatidylcholine:ceramide cholinephosphotransferase 2 (Homo sapiens) (UniProt Q8NHU3); assay: Inhibition of SMS2 in human HuH7 cells assessed as down regulation of apoB secretion incubated for 17 hrs followed by further incubation for 2 hrs in presence of [35S]-methionine; assay type: cell-based
T1 sequence (whole entry): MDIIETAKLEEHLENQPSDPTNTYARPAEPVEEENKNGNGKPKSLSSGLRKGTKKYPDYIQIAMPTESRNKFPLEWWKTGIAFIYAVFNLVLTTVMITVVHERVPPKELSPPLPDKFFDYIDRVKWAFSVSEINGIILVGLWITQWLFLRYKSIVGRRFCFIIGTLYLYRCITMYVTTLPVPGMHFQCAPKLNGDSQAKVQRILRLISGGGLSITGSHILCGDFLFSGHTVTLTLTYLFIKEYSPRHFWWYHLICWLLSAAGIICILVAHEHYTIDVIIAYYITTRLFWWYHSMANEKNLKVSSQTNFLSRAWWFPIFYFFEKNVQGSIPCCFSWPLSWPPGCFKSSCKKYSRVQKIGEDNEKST
In short: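 Huh7 human hepatoma cells treated with inhibitor 17 h, then pulse-labeled with [³⁵S]-methionine for 2 h with vehicle or compound; secreted [³⁵S]-apoB in medium detected and quantified.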

Mus musculus [8] = assay: Down regulation of sphingomyelin levels in C57BL/6J mouse plasma at 100 mg/kg/day, ig qd for 7 days measured on day 3 and 7; assay type: functional, organism-based; in short: as §3
Mus musculus [9] = assay: Anti-atherosclerotic activity in apoE knockout mouse fed with western-type diet assessed as reduction in CD4+/CD8+ cell ratio at 40 mg/kg/day, ig for 7 weeks by flow cytometric analysis relative to control; assay type: functional; parameters: scale not given: the % may be the effect or the level left
In short: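 ApoE KO mice started at 8 weeks old on Western-type diet for 6 weeks. Then dosed by gavage daily with vehicle, 12.5 or 40 mg/kg for 7 weeks with the diet continued, 10 mice per group. Blood single-cell suspensions stained with antibodies in PBS and analysed by flow cytometry. Mean ± SD, n = 5.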

[10] = Apparent oral clearance in C57BL/6J mouse at 25 mg/kg/day, ig by HPLC-MS/MS analysis; assay type: ADME, organism-based; settings: in vivo; in short: as §1
BMDM = assay: Induction of cytosolic IkappaBalpha […] in LPS-stimulated C57BL/6J mouse bone marrow derived macrophages preincubated for 17 hrs followed by LPS-stimulation and measured after 6 hrs by Western blot analysis; assay type: functional, cell-based
In short: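 Bone marrow-derived macrophages from femurs of 8-week-old male C57BL/6J mice, preincubated with a range of concentrations for 17 h, then stimulated with 1 µg/ml LPS. Cells lysed in RIPA buffer with protease inhibitors. Western blot probed for IκBα with β-actin as loading control, ECL detection. Mean ± SD, n = 7.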

[11] = molecular target: T2, Phosphatidylcholine:ceramide cholinephosphotransferase 2 (Mus musculus) (UniProt Q9D4B1); assay: Inhibition of SMS2 in C57BL/6J mouse bone marrow derived macrophages assessed as increase in [3H]-cholesterol efflux after 17 hrs by liquid scintillation analysis
T2 sequence (whole entry): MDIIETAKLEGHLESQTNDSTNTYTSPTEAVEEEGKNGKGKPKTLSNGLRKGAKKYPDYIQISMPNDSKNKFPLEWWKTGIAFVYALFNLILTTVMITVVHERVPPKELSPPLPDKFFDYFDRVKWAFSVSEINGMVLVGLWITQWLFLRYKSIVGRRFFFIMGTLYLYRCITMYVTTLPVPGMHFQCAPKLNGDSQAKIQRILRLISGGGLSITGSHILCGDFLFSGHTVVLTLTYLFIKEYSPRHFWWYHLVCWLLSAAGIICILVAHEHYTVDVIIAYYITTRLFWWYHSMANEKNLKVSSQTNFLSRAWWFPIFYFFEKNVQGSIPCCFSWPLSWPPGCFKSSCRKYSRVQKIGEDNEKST
In short: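 Bone marrow macrophages treated with inhibitor at various concentrations for 17 h, labeled with [³H]-cholesterol on acetylated LDL, equilibrated 1 h in DMEM/0.2% BSA, then given 50 µg/ml HDL; medium taken at 8 h. Efflux = medium radioactivity as percent of medium plus cell-lysate total, by scintillation counting.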

[12] = AUC (0 to 8 hrs) in C57BL/6J mouse at 25 mg/kg/day, ig by HPLC-MS/MS analysis; assay type: ADME, organism-based; parameters: dose 25 mg/kg/day, time < 8 hr, route intragastric; settings: in vivo, po; in short: as §1
[13] = Tmax in C57BL/6J mouse at 25 mg/kg/day, ig by HPLC-MS/MS analysis; assay type: ADME, organism-based; settings: in vivo, po; in short: as §2
[14] = MRT (0 to 8 hrs) in C57BL/6J mouse at 25 mg/kg/day, ig by HPLC-MS/MS analysis; assay type: ADME, organism-based; settings: in vivo, po; in short: as §2
[15] = Apparent oral clearance in C57BL/6J mouse at 50 mg/kg/day, ig by HPLC-MS/MS analysis; assay type: ADME, organism-based; settings: in vivo; in short: as §1

AUC at 8 h [1]: 13200 ng·h/mL
MRT inf [2]: 2.57 h
Ratio IC50 (Homo sapiens): > 1400
half-life [3]: 1.83 h
MRT inf [6]: 2.28 h
inhibition [7]: Dose-dependent effect
CL/F [10]: 188 mL/min
inhibition [11]: Dose-dependent effect
AUC at 8 h [12]: 1990 ng·h/mL
Tmax [13]: 6.6 min
MRT [14]: 1.9 h
CL/F [15]: 180 mL/min
Compound: CCc1ccccc1COc1ccccc1C(=O)Nc1cccnc1
Activity (Mus musculus [4]): 41%
Activity (Mus musculus [5]): Non-Toxic
Activity (Mus musculus [8]): Active
Activity (Mus musculus [9]): 37%
Activity (BMDM): Dose-dependent effect
